Only some compounds are listed: those with a hit (about 2% of all), similar ones and a draw of the others.
TWEAK Fn14 block: inhibitors of TWEAK-Fn14 signaling, primary screen, luciferase reporter cells, uHTS. TWEAK-stimulated Fn14 reporter cells, luciferase luminescence, 8 h. inhibition, % at 10 µM. 360,000 compounds, 2% hits; in the data active = inhibition above about 50%
TROY signal inh: inhibitors of TROY-driven NF-kB signaling, primary screen, Q293 LMP1-TROYcd cells, NF-kB luciferase, uHTS; AID 1347056, 2019; 360,000 compounds, 0.98% hits; inhibition, % at 10 µM; Q293 LMP1-TROYcd NF-kB luciferase reporter, 4 h;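 active = compounds whose plate-normalised and pattern-corrected inhibition of the luciferase reporter signal at the single screening dose is 50% or more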
LGR2 antag: inhibitors of bursicon-induced LGR2 CRE-luciferase signal, primary screen, cell-based, HEK293, CRE-luciferase reporter, bursicon stimulation; Drosophila bursicon receptor LGR2 (rickets); bursicon-stimulated, 4 h; inhibition, % at 9.99 µM; 380,000 compounds, 0.35% hits;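 active = drop in luminescence signal, shown as inhibition above about 50% in the replicate tests, limit read from the data, passing the limit was not always enough; inconclusive = probably only some replicates passing the limit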;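 also: agonist challenge used bursicon conditioned medium at about half maximal strength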
XiGFP reactiv: activators of inactive X chromosome reactivation, primary screen, imaging, XiGFP fibroblasts, GFP high-content imaging, set 2. activation, % at 7.58 µM. 360,000 compounds, 0.055% hits. XiGFP mouse fibroblasts, % GFP-positive cells imaging, 3 d; cells co-treated with 5-aza-dC sensitizer; scaled so ellipticine positive control = 100%;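 active = mean normalized replicate activation at least 10% and every replicate at or above 10%; inconclusive = only one of the two criteria met; inactive = mean below 10% and not all replicates reach 10%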;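 also: 0% = median of on-plate neutral control wells and 100% = ellipticine 6 µM median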
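Assay system – SV40-immortalized XiGFP fibroblast cells, line 68-5-11 · Buffer or medium – DMEM supplemented with 5-aza-dC as sensitizing agent · Dosing – one concentration, pinned · Benchmarks – positive control ellipticine, 6 µM final · Times – 3 days compound exposure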
CaV13 ICDI inh: Primary screen for inhibitors of IQ motif and Ca2+-dependent inactivation inhibitor domain binding in CACNA1D, Förster resonance energy transfer in living cells, …; HEK cells, CFP/YFP FRET ICDI-IQ, plate reader, 10 min; percent FRET-ratio fall versus neutral wells; inhibition, % at 12.3 µM; 340,000 compounds, 0.098% hits;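 active = mean replicate inhibition of at least 30% and at least 1% of replicates passing that level; inconclusive = only one of the two criteria is met; inactive = neither criterion is met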;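 also: 0% = median of the neutral control wells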
Starred values were filed as active, the others as inactive; ? = inconclusive; · = no result given.

SMILES	TWEAK Fn14 block	TROY signal inh	LGR2 antag	XiGFP reactiv	CaV13 ICDI inh
C[C@H](CO)N1C[C@H](C)[C@@H](CN(C)CC2CCCCC2)OCCCC[C@H](C)Oc2ccc(NS(=O)(=O)c3ccc(F)cc3)cc2C1=O	·	·	-13	0	·
O=C(O)c1ccc(Nc2cc(Cl)c3nonc3c2[N+](=O)[O-])cc1	7	16	5	0	-5
Cc1cc(=O)oc(C)c1C(=O)N1CCCc2ccccc21	97*	12	·	·	-4
O=[N+]([O-])c1ccc(-c2nc(-c3cccs3)c(-c3cccs3)[nH]2)cc1	79*	66*	16	·	·
Nc1c(C(=O)NCCN2CCOCC2)c2nc3ccccc3nc2n1CCc1ccccc1	14	69*	·	·	-2
CC1CCC(C(C)C)C(OC(=O)C[n+]2cc(-c3ccc(Cl)cc3)n3c2CCC3)C1 (configuration not stated)	18	55*	33	0	-3
O=C(Cn1ncc(Cl)c(Cl)c1=O)c1ccc2c(c1)OCCO2	101*	23	?	1	-9
CC(C)(C)C(=O)Nc1nnc(CSCc2ccccc2F)s1	73*	30	·	·	-3
COc1ccc(NS(=O)(=O)c2cc(NC(=O)c3cncc(Br)c3)ccc2OC)cc1	52*	32	-1	0	-6
CCC(=O)N1CC[C@H]2[C@H](CO)Nc3ccc(-c4ccc(C(=O)N(C)C)cc4)cc3[C@H]21	·	·	-17	0	·
O=C1NCCOCc2cnnn2CC[C@H]1Cc1ccc(F)cc1	·	·	·	0	·
COc1ccc(OC)c(NC(=O)c2nc3ccccc3s2)c1	-19	-34	-30	0	-1
COCC(=O)N1CC2(CCN(C(=O)c3ccccn3)CC2)c2c(n(C)c3cc(OC)ccc23)[C@H]1CO	·	·	-16	0	·
C[C@@H]1CN([C@@H](C)CO)C(=O)c2cc(NS(=O)(=O)c3ccc(F)cc3)ccc2O[C@H]1CN(C)C(=O)Nc1ccc(C(F)(F)F)cc1	·	·	-9	-1	·
O=C(COC(=O)COc1ccc(Br)cc1)NC1CCCCCC1	1	79*	11	0	-19
C=CCN(c1ccccc1)S(=O)(=O)c1cccc(C(=O)Nc2nc3ccccc3[nH]2)c1	54*	15	0	1	-6
Brc1ccc(-c2cn3nc4c(nc3n2)CCCC4)cc1	-16	-4	·	·	1
COc1ccccc1CN1C[C@@H]2N[C@H](C1)C2c1ccc(/C=C/c2ccccc2)cc1 (some centres not stated)	·	·	-1	0	·
Nn1c(=S)[nH]c2sc3c(c2c1=O)CCCC3	53*	75*	6	0	-5
CCOC(=O)c1ccc(NS(C)(=O)=O)cc1	82*	·	1	·	-5
CC=Cc1ccc2n(c1=O)C[C@@H]1[C@@H](CO)[C@H](C(=O)Nc3ccc(-c4ccccc4)cc3)[C@H]2N1CC (mixture of isomers)	·	·	-14	1	·
O=S(=O)(Nc1ccccc1F)c1ccc(Cl)nc1	17	14	7	0	-3
Cc1ccccc1S(=O)(=O)N1C[C@@H](O)COC[C@@H]2O[C@@H](CC(=O)N3CCCCC3)CC[C@H]21	·	·	3	0	·
COc1ccc(C(=O)O/N=C(\N)c2ccccc2)c(OC)c1	86*	77*	82*	0	0
O=c1cc(-c2ccccc2)oc2cc(O)c(O)c(O)c12	3	-65	·	·	·
SMILES	TWEAK Fn14 block	TROY signal inh	LGR2 antag	XiGFP reactiv	CaV13 ICDI inh
c1ccc(-c2nc3ccccc3[nH]2)cc1	8	-57	-40	0	-5
Cc1cnc(NC(=O)c2sc3ccccc3c2Cl)s1	85*	49	?	0	-17
Nc1ccc2c3c(cccc13)-c1ccccc1-2	2	-18	-1	117*	-14
Cc1cccc(-c2nc(S(=O)(=O)c3ccc(F)cc3)c(NCCCN3CCOCC3)o2)c1	78*	-12	-3	0	-10
COc1cccc(/C=N/NC(=O)c2nnn(-c3nonc3N)c2C(C)C)c1OCc1ccc(F)cc1	63*	62*	·	·	·
CCS(=O)(=O)N1Cc2cc(C(=O)O)nc(-c3cccc(-c4ccc(C#N)cc4)c3)c2[C@@H]1CCO	·	·	·	0	·
CCc1ccc(OCC(=O)c2c(O)c3ccccc3oc2=O)cc1	16	59*	11	0	9
CCS(=O)(=O)N1CCN(c2ccc(C(=O)NC34CC5CC(CC(C5)C3)C4)cc2[N+](=O)[O-])CC1	17	17	-17	0	-6
COc1ccc(-n2c(COc3ccc(Cl)cc3)nnc2SCc2ccc(C#N)cc2)cc1	14	8	·	·	-4
Fc1cccc(Cl)c1/C=C/c1cnc2ccccc2n1	41	22	91*	0	-6
Cc1cn([C@H]2C[C@H](O)[C@@H](CNC(=O)[C@H](N)Cc3cn(COCc4ccccc4)cn3)O2)c(=O)[nH]c1=O	51*	-18	14	0	-5
N/C(=N\c1nc(CSc2nc3ccccc3s2)cc(=O)[nH]1)Nc1ccc(F)cc1	-4	32	2	35*	-5
Cc1noc(C)c1NC(=O)N(C)C[C@H]1OCCCC[C@@H](C)Oc2ccc(NS(=O)(=O)c3ccc(Cl)cc3)cc2C(=O)N([C@H](C)CO)C[C@H]1C	·	·	-11	0	·
O=C(Cc1cccnc1)N1CC(=O)N2[C@H](CO)[C@@H](c3ccc(-c4cccc(F)c4)cc3)[C@@H]2C1	·	·	·	1	·
O=C(Nc1ccccc1)C1=C[C@@H](C2CCCCC2)C[C@@H](OCCCCO)O1	62*	67*	-17	0	-4
CC(=O)N1CCN(c2cc(-c3ccccc3)nc3cc(-c4cccc(Cl)c4)nn23)CC1	55*	34	20	0	-3
CC(C)CC#Cc1ccc2c(c1)O[C@H](CN(C)C(=O)CN(C)C)[C@@H](C)CN([C@@H](C)CO)S2(=O)=O	·	·	21	-1	·
S=C(N/N=C/c1ccc2ncccc2c1)Nc1cccnc1	56*	40	?	0	5

Screens (PubChem BioAssay)
